Measured values reported in ChEMBL document CHEMBL1123247, “Nucleoside conjugates. 7. Synthesis and antitumor activity of 1-beta-D-arabinofuranosylcytosine conjugates of ether lipids” (J Med Chem, 1986).

Legend:
[1] = tested on: L1210; assay: Antitumor activity against the ic implanted L1210 lymphoid leukemia in mice (1,5,9qd treatment schedule) required to produce greatest increase in life span was determined; format: functional, Mus musculus
How it was run: (§1)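 DBA/2J mice, groups of 6 (26-32 g), got 1 × 10^5 L1210 cells ic on day 0. Dosing was ip starting 24 h later, as a sonicated solution or suspension in 0.9% NaCl with 0.5% Tween-80, over a wide dose range. Mice were followed daily until death. Median survival T/C was taken from survivors per NCI protocols, and ILS = (T/C − 1) × 100. Active range means doses giving ILS ≥25%; optimal dose means greatest ILS.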

[2] = tested on: L1210; assay: Antitumor activity was determined against the ip implanted L1210 leukemia in mice by 45-day survivors in mice at 300 mg/kg (treatment of 1qd schedule) dosage; format: functional, Mus musculus; details: route intraperitoneal
How it was run: (§2)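 DBA/2J mice in groups of 6 (wt 23-28 g) were inoculated ip with 1×10^6 L1210 cells on day 0. Dosing was ip from 24 h, in 0.9% NaCl with 0.5% Tween-80 (conjugates sonicated), across a range of doses. Mice were observed daily until death or 45 days. Median T/C was computed from survivors per NCI protocols, and ILS = (T/C − 1)×100.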

[3] = tested on: L1210; assay: Antitumor activity was determined against the ip implanted L1210 leukemia in mice by percent increase in life span at 300 mg/kg (treatment of 1qd schedule) dosage; format: functional, Mus musculus; details: route intraperitoneal; how it was run: as §2
[4] = tested on: L1210; assay: Antitumor activity was determined against the ic implanted L1210 lymphoid leukemia in mice by percent increase in life span at 133 mg/kg (1,5,9qd treatment schedule) dosage; format: functional, Mus musculus; how it was run: as §1
[5] = tested on: L1210; assay: Antitumor activity was determined against the ip implanted L1210 leukemia in mice by percent median survival rate (treated/control) at 300 mg/kg (treatment of 1qd schedule) dosage; 20.5/6.5; format: functional, Mus musculus; details: route intraperitoneal
How it was run: (§3)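 DBA/2J mice, 23-28 g, in groups of 6, were inoculated ip with 1×10^6 L1210 cells on day 0. Dosing was ip starting 24 h later on the stated daily schedules. Conjugates were given as sonicated solutions and reference prodrugs as suspensions in 0.9% NaCl with 0.5% Tween-80. Mice were observed daily until death or 45 days. Median survival T/C was calculated from survivors per NCI protocols.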

[6] = tested on: L1210; assay: Antitumor activity against the ic implanted L1210 lymphoid leukemia in mice expressed as optimal dose (1 qd treatment schedule) required to produce greatest increase in life span was determined; format: functional, Mus musculus; how it was run: as §1
[7] = tested on: L1210; assay: Antitumor activity was determined against the ip implanted L1210 leukemia in mice by percent median survival rate (treated/control) at 400 mg/kg (treatment of 1qd schedule) dosage; 27.5/7.0; format: functional, Mus musculus; details: route intraperitoneal; how it was run: as §3
[8] = tested on: P388; assay: Antitumor activity against ip implanted P388 leukemia in mice expressed as active dose range (1,5,9qd treatment schedule) required to produce increase in life span by >25% was determined; Range is 67-133; format: functional, Mus musculus
How it was run: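 P388 leukemia: 1 × 10^6 cells were given ip on day 0 to DBA/2J mice, groups of 6 (23-33 g). Treatment was ip from 24 h after inoculation, vehicle 0.9% NaCl with 0.5% Tween-80. Mice were observed daily until death or 45 days. Median survival T/C was calculated from survivors per NCI protocols, and ILS = (T/C − 1) × 100. Active range means doses giving ILS ≥25%; optimal dose means greatest ILS.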

[9] = tested on: P388; assay: Antitumor activity was determined against the ip implanted P388 leukemia in mice by change in […] at 60 mg/kg (treatment of 1-5qd schedule) dosage; format: functional, Mus musculus; details: route intraperitoneal
How it was run: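 P388 leukemia, 1×10^6 cells implanted ip on day 0 into DBA/2J mice, groups of 6 (wt 23-33 g). Dosing ip started 24 h post-inoculation, vehicle 0.9% NaCl containing 0.5% Tween-80. Animals were observed daily until death or 45 days. Outputs were weight change, median survival T/C from survivors per NCI protocols, and %ILS = (T/C − 1) × 100.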

[10] = tested on: P388; assay: Antitumor activity was determined against the ip implanted P388 leukemia in mice by range in survival days at 200 mg/kg (treatment of 1-5qd schedule) dosage; Range is 22-24; format: functional, Mus musculus; details: route intraperitoneal
[11] = tested on: Non-small cell lung cancer cell line; assay: Compound was tested for the inhibition of non- small cell lung cancer; format: functional, cell-based; details: Homo sapiens
How it was run: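 Human leukemia and solid tumor cells in culture were exposed to compound for 48 h. Viability was scored by trypan blue dye exclusion. IC50 (50% inhibition) was estimated from response curves of three separate experiments.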

[12] = tested on: L1210; assay: Antitumor activity was determined against the ic implanted L1210 lymphoid leukemia in mice by range in survival days at 100 mg/kg (treatment of 1-9qd schedule) dosage; Range is 11-18; format: functional, Mus musculus
[13] = tested on: L1210; assay: Antitumor activity was determined against the ip implanted L1210 leukemia in mice by percent increase in life span at 200 mg/kg (treatment of 1-5qd schedule) dosage; format: functional, Mus musculus; details: route intraperitoneal; how it was run: as §2
[14] = tested on: L1210; assay: Antitumor activity was determined against the ic implanted L1210 lymphoid leukemia in mice by change in […] at 100 mg/kg (treatment of 1-9qd schedule) dosage; format: functional, Mus musculus
How it was run: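 DBA/2J mice, 6 per group (wt 26-32 g), inoculated ic with 1×10^5 L1210 cells on day 0. Dosing ip began 24 h after inoculation, with a sonicated solution or suspension in 0.9% NaCl containing 0.5% Tween-80, given over a range of doses. Animals were followed daily until death. Body weight change, median survival T/C, and %ILS = (T/C − 1) × 100 were computed from survivors per NCI protocols.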

[15] = tested on: L1210; assay: Antitumor activity was determined against the ip implanted L1210 leukemia in mice by percent median survival rate (treated/control) at 200 mg/kg (treatment of 1-5qd schedule) dosage; 17.0/7.0; format: functional, Mus musculus; details: route intraperitoneal; how it was run: as §2
[16] = tested on: L1210; assay: Antitumor activity against ip implanted L1210 leukemia in mice expressed as active dose range (1 qd treatment schedule) required to produce increase in life span by >25% was determined; Range is 300-500; format: functional, Mus musculus
How it was run: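 DBA/2J mice, groups of 6 (23-28 g), were inoculated ip with 1 × 10^6 L1210 cells on day 0. Dosing was ip from 24 h, in 0.9% NaCl with 0.5% Tween-80 (sonicated solution or suspension). Mice were observed daily until death or day 45. Median survival T/C followed NCI protocols, and ILS = (T/C − 1) × 100. Active range means doses giving ILS ≥25%; optimal dose means greatest ILS.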

[17] = tested on: P388; assay: Antitumor activity was determined against the ip implanted P388 leukemia in mice by 45-day survivors in mice at 67 mg/kg (treatment of 1,5,9qd schedule) dosage; format: functional, Mus musculus; details: route intraperitoneal
How it was run: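 DBA/2J mice, 23-33 g, in groups of 6, were inoculated ip with 1×10^6 P388 cells on day 0. Dosing was ip from 24 h on the stated schedules, in 0.9% NaCl with 0.5% Tween-80 (sonicated solution or suspension). Survival was followed daily until death or 45 days. Median T/C was calculated from survivors per NCI protocols, with ILS = (T/C − 1) × 100.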

[18] = tested on: L1210; assay: Antitumor activity was determined against the ip implanted L1210 leukemia in mice by percent median survival rate (treated/control) at 400 mg/kg (treatment of 1qd schedule) dosage; 25.0/7.0; format: functional, Mus musculus; details: route intraperitoneal; how it was run: as §3

In the case of `CCCCCCCCCCCCCCCC(=O)OC[C@H](COP(=O)(O)OP(=O)(O)OC[C@H]1O[C@@H](n2ccc(N)nc2=O)[C@@H](O)[C@@H]1O)OC(=O)CCCCCCCCCCCCCCC`, the Optimal dose [1] is reported as 133 mg, the Survivors [2] is reported as 1 and the ILS [3] is reported as 215. For the same molecule, the ILS [4] was 150, the median survival time [5] was 20.5 days and the Optimal dose [6] was 300 mg.

`CCCCCCCCCCCCCCCCOCC(COP(=O)(O)OP(=O)(O)OC[C@H]1O[C@@H](n2ccc(N)nc2=O)[C@@H](O)[C@@H]1O)OC(=O)CCCCCCCCCCCCCCC` (mixture of isomers) showed a T/C [7] of 27.5%, an Active dose range [8] of 67 mg/kg/day and a Weight change [9] of -3.3 g mouse-1.

Molecule `Nc1ccn([C@@H]2O[C@H](CO)[C@@H](O)[C@@H]2O)c(=O)n1` [CYTARABINE] has a Range [10] of 22, an IC50 [11] of 34 µM and a Range [12] of 11. The ILS [13] was 143, the Weight change [14] was -5.8 and the median survival time [15] was 17 days.

`CCCCCCCCCCCCCCCCCCOCC(COP(=O)(O)OP(=O)(O)OC[C@H]1O[C@@H](n2ccc(N)nc2=O)[C@@H](O)[C@@H]1O)OC(=O)CCCCCCCCCCCCCCC` (mixture of isomers) was tested, and the Active dose range [16] was 300 mg/kg/day, the Survivors [17] was 0 and the T/C [18] was 25%.
